From ChEMBL document CHEMBL4316611, “Design, synthesis and evaluation of novel (S)-tryptamine derivatives containing an allyl group and an aryl sulfonamide unit as anticancer agents” (Bioorg Med Chem Lett, 2019)

Experiments:
[1] = tested on: HepG2; experiment: Induction of apoptosis in human HepG2 cells assessed as viable cells level at 30 uM incubated for 48 hrs by Annexin V-FITC/propidium iodide staining based flow cytometry (reference value: 94.56%); assay type: functional
[2] = tested on: HepG2; experiment: Induction of apoptosis in human HepG2 cells assessed as necrotic cells level at 10 uM incubated for 48 hrs by Annexin V-FITC/propidium iodide staining based flow cytometry (reference value: 0.53%); assay type: functional
[3] = tested on: HepG2; experiment: Induction of cell cycle arrest in human HepG2 cells assessed as accumulation at G1 phase at 25 uM incubated for 24 hrs by propidium iodide staining based flow cytometry (reference value: 39.79%); assay type: functional
[4] = tested on: HepG2; experiment: Cytotoxicity in human HepG2 cells assessed as reduction in cell viability incubated for 48 hrs by MTT assay; assay type: functional, cell-based; conditions: HepG2, 48 h
Summary of the method: (§1)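 MTT viability assay; cells exposed continuously to compounds for 48 h. IC50 values reported as mean ± SD. Cisplatin served as positive control.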

[5] = tested on: CNE; experiment: Cytotoxicity in human CNE1 cells assessed as reduction in cell viability incubated for 48 hrs by MTT assay; assay type: functional, cell-based; summary of the method: as §1
[6] = tested on: HeLa; experiment: Cytotoxicity in human HeLa cells assessed as reduction in cell viability incubated for 48 hrs by MTT assay; assay type: functional, cell-based; summary of the method: as §1
[7] = tested on: HepG2; experiment: Inhibition of colony formation in human HepG2 cells incubated for 14 days by Giemsa staining based assay; assay type: functional, cell-based
Summary of the method: (§2)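 Colony formation assay: cells exposed at 0, 2.5, 5 and 7.5 μM for 2 weeks. Colonies imaged and quantified by image analysis. Inhibition rate expressed as mean ± SD against control.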

[8] = tested on: A549; experiment: Cytotoxicity in human A549 cells assessed as reduction in cell viability incubated for 48 hrs by MTT assay; assay type: functional, cell-based; conditions: A549, 48 h; summary of the method: as §1
[9] = tested on: HepG2; experiment: Induction of apoptosis in human HepG2 cells assessed as viable cells level at 10 uM incubated for 48 hrs by Annexin V-FITC/propidium iodide staining based flow cytometry (reference value: 94.56%); assay type: functional
[10] = tested on: HepG2; experiment: Inhibition of colony formation in human HepG2 cells at 7.5 uM incubated for 14 days by Giemsa staining based assay; assay type: functional; conditions: HepG2, 336 h; summary of the method: as §2
[11] = tested on: HepG2; experiment: Induction of apoptosis in human HepG2 cells assessed as necrotic cells level at 30 uM incubated for 48 hrs by Annexin V-FITC/propidium iodide staining based flow cytometry (reference value: 0.53%); assay type: functional
[12] = tested on: HepG2; experiment: Induction of apoptosis in human HepG2 cells assessed as late apoptotic cells level at 10 uM incubated for 48 hrs by Annexin V-FITC/propidium iodide staining based flow cytometry (reference value: 2.02%); assay type: functional
[13] = tested on: HepG2; experiment: Induction of apoptosis in human HepG2 cells assessed as late apoptotic cells level at 30 uM incubated for 48 hrs by Annexin V-FITC/propidium iodide staining based flow cytometry (reference value: 2.02%); assay type: functional
[14] = tested on: HepG2; experiment: Induction of apoptosis in human HepG2 cells assessed as early apoptotic cells level at 30 uM incubated for 48 hrs by Annexin V-FITC/propidium iodide staining based flow cytometry (reference value: 2.89%); assay type: functional
[15] = tested on: HepG2; experiment: Induction of cell cycle arrest in human HepG2 cells assessed as accumulation at G1 phase at 35 uM incubated for 24 hrs by propidium iodide staining based flow cytometry (reference value: 39.79%); assay type: functional
[16] = tested on: HepG2; experiment: Induction of apoptosis in human HepG2 cells assessed as necrotic cells level at 20 uM incubated for 48 hrs by Annexin V-FITC/propidium iodide staining based flow cytometry (reference value: 0.53%); assay type: functional
[17] = tested on: HepG2; experiment: Induction of cell cycle arrest in human HepG2 cells assessed as accumulation at G1 phase incubated for 24 hrs by propidium iodide staining based flow cytometry; assay type: functional
[18] = tested on: HepG2; experiment: Induction of apoptosis in human HepG2 cells assessed as early apoptotic cells level at 20 uM incubated for 48 hrs by Annexin V-FITC/propidium iodide staining based flow cytometry (reference value: 2.89%); assay type: functional
[19] = tested on: HepG2; experiment: Induction of apoptosis in human HepG2 cells assessed as late apoptotic cells level at 20 uM incubated for 48 hrs by Annexin V-FITC/propidium iodide staining based flow cytometry (reference value: 2.02%); assay type: functional
[20] = tested on: HepG2; experiment: Induction of apoptosis in human HepG2 cells assessed as early apoptotic cells level at 10 uM incubated for 48 hrs by Annexin V-FITC/propidium iodide staining based flow cytometry (reference value: 2.89%); assay type: functional
[21] = tested on: HepG2; experiment: Induction of cell cycle arrest in human HepG2 cells assessed as accumulation at G1 phase at 15 uM incubated for 24 hrs by propidium iodide staining based flow cytometry (reference value: 39.79%); assay type: functional
[22] = tested on: HepG2; experiment: Induction of apoptosis in human HepG2 cells assessed as viable cells level at 20 uM incubated for 48 hrs by Annexin V-FITC/propidium iodide staining based flow cytometry (reference value: 94.56%); assay type: functional

`C=CC[C@@H](Cc1c[nH]c2ccccc12)NS(=O)(=O)c1c(C(C)C)cc(C(C)C)cc1C(C)C` showed an Activity [1] of 25.38%, an Activity [2] of 0.69% and an Activity [3] of 48.82%. The IC50 [4] was 16.5 µM, the IC50 [5] was 18.3 µM and the IC50 [6] was 16.5 µM. For the same compound, the inhibition [7] was “Dose-dependent effect”, the IC50 [8] was 18.7 µM and the Activity [9] was 89.7%. The inhibition at 7.5 µM [10] was 95%, the Activity [11] was 0.91% and the Activity [12] was 2.96%. For the same compound, the Activity [13] was 20.25%, the Activity [14] was 53.46% and the Activity [15] was 53.35%. For the same compound, the Activity [16] was 0.75%, the Activity [17] was “Dose-dependent effect” and the Activity [18] was 21.29%. For the same compound, the Activity [19] was 4.85%, the Activity [20] was 6.63% and the Activity [21] was 44.89%. For the same compound, the Activity [22] was 73.08%.
